According to ChEMBL document CHEMBL1134044, “Beneficial effects of different flavonoids, on functional recovery after ischemia and reperfusion in isolated rat heart” (2001):

How the values were obtained:
Type in all cases: functional, Muscle tissue
Rattus norvegicus [1] = species on record: Rattus norvegicus; experiment: Effect of compound on Glutathione peroxidase measured as disappearance of NADPH in isolated rat heart muscle subjected to global ischemia
Method in brief: (§1)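 Isolated rat hearts: 10 min initial perfusion, then 15 min recirculating Krebs with drug (diluted from 10⁻² M DMSO stock; final DMSO 0.01% v/v, matched in controls), 30 min global ischemia, then 30 min reperfusion with the same regime. Hearts were homogenized and frozen in liquid nitrogen. Enzymes were assayed in the centrifuged supernatant, normalized […]; mean ± S.D.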

Rattus norvegicus [2] = species on record: Rattus norvegicus; experiment: Effect of compound on catalase measured as disappearance of H2O2 in isolated rat heart muscle subjected to global ischemia; method in brief: as §1
Rattus norvegicus [3] = species on record: Rattus norvegicus; experiment: Superoxide dismutase activity measured as inhibition of Cytochrome C reduction by 50% in isolated rat heart muscle subjected to global ischemia; method in brief: as §1

| Compound | Activity (Rattus norvegicus [1]) | Activity (Rattus norvegicus [2]) | Activity (Rattus norvegicus [3]) |
| --- | --- | --- | --- |
| CC(C)(C)c1cc(-c2cc(=O)c3ccc(O)cc3o2)cc(C(C)(C)C)c1O | 1982 U (mg of protein)-1 | 21 U (mg of protein)-1 | 8433 U (mg of protein)-1 |
| CC(C)(C)c1cc(/C=C2\C(=O)c3ccc(O)cc3OC2c2cc(C(C)(C)C)c(O)c(C(C)(C)C)c2)cc(C(C)(C)C)c1O (stereo not drawn) | 1906 U (mg of protein)-1 | 21 U (mg of protein)-1 | 8935 U (mg of protein)-1 |
| CC(C)(C)c1cc(/C=C/C(=O)c2ccc(O)cc2O)cc(C(C)(C)C)c1O | 1879 U (mg of protein)-1 | 20 U (mg of protein)-1 | 8740 U (mg of protein)-1 |
| Oc1ncnc2[nH]ncc12 [ALLOPURINOL] | 1912 U (mg of protein)-1 | 21 U (mg of protein)-1 | 9800 U (mg of protein)-1 |
| Cc1cc(C(C)(C)C)c(O)c(C(C)(C)C)c1 [BUTYLATED HYDROXYTOLUENE] | 1803 U (mg of protein)-1 | 20 U (mg of protein)-1 | 9636 U (mg of protein)-1 |
| C[C@@H]1O[C@@H](OC[C@H]2O[C@@H](Oc3c(-c4ccc(O)c(O)c4)oc4cc(O)cc(O)c4c3=O)[C@H](O)[C@@H](O)[C@@H]2O)[C@H](O)[C@H](O)[C@H]1O [RUTIN] | 1829 U (mg of protein)-1 | 21 U (mg of protein)-1 | 9077 U (mg of protein)-1 |
